# Screening data: PubChem, The Scripps Research Institute Molecular Screening Center
# Rows were chosen to be rich in hits. Some 1.6% of all compounds tested hit in one or more screens of this group.
# proCasp7 act = counter-screen for procaspase-3 activators: activators of human procaspase-7; P55210; recombinant procaspase-7, Ac-DEVD-pNA absorbance 405 nm; D23A/D198A/D206A triple mutant, cannot self-cleave; scale: DMSO 0, 5 µM enzyme 100; activation, % at 8.5 µM; 330,000 tested, 0.093% active; AID 463210;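 active = percent activation above the screen-wide mean plus 3 SD, cut at about 25% in these data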
#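 Test system: Procaspase-7 triple mutant (PC-7 D3A). Also added: Ac-DEVD-pNA substrate, 400 µM as added. Schedule: 1 h enzyme–compound preincubation and 2 h substrate reaction, both 25 °C. Signal: p-Nitroaniline absorbance at 405 nm, read at 0 and 120 min. Control set: low DMSO alone, high DMSO plus 5 µM PC-7.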
# PLC-gamma1 inh = PLC-gamma1 (human) inhibition, primary screen. 370,000 tested, 0.84% active. purified PLC-gamma1, fluorogenic substrate, fluorescence. AID 720700. inhibition, % at 12.2 µM; in the data active = inhibition above about 9.5%
# procasp3 activ = activates human procaspase-3 | P42574 | recombinant procaspase-3 D3A, Ac-DEVD-pNA absorbance 405 nm | activation, % at 8.5 µM | 330,000 tested, 0.11% active | AID 463141;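 active = activation above the mean of all tested compounds plus 3 SD, cut at about 21% in these data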;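 note: 0% = DMSO alone and 100% = DMSO wells spiked with extra 5 µM PC-3 D3A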
# Target sequence (P42574 whole entry D9A/D28A/D175A): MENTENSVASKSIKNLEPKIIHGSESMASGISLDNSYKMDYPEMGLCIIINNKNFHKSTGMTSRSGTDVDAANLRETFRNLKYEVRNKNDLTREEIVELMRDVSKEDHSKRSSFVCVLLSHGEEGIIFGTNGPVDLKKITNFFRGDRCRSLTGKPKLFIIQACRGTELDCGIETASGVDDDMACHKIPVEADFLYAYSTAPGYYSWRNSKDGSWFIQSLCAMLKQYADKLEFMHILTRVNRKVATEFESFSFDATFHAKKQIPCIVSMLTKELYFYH
#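 material = Procaspase-3 D3A mutant | probe or stimulus = Ac-DEVD-pNA | compound = single dose, 8.5 µM nominal compound, 0.8% DMSO | timing = 1 h preincubation, 2 h reaction | measured by = 405 nm absorbance of p-nitroaniline, reads at 0 and 120 min | benchmarks = DMSO-only low control, 5 µM PC-3 D3A high control | repeats = singlicate, each compound tested once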
# PLC-beta3 inh = blocks human PLC-beta3 enzyme activity; 370,000 tested, 0.18% active; AID 720704; inhibition, % at 12.2 µM; Purified PLC-beta3, fluorogenic substrate, fluorescence; in the data active = inhibition above about 11%;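 note: 0% = median of compound wells on plate and 100% = full blocker control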
# HGIII-sPLA2 inh = Inhibits HGIII-sPLA2 liposome hydrolysis, primary screen; Q9NZ20; QFRET BODIPY PC-A2 liposome hydrolysis, fluorescence; inhibition, % at 12.2 µM; 370,000 tested, 0.56% active;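 active = inhibition above mean plus 3 SD of compounds lying within the high and low control bounds, cut at about 19% in these data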;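 note: 0% = median of test compound wells and 100% = no enzyme DMSO wells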
# Target sequence (Q9NZ20 whole entry, looked up): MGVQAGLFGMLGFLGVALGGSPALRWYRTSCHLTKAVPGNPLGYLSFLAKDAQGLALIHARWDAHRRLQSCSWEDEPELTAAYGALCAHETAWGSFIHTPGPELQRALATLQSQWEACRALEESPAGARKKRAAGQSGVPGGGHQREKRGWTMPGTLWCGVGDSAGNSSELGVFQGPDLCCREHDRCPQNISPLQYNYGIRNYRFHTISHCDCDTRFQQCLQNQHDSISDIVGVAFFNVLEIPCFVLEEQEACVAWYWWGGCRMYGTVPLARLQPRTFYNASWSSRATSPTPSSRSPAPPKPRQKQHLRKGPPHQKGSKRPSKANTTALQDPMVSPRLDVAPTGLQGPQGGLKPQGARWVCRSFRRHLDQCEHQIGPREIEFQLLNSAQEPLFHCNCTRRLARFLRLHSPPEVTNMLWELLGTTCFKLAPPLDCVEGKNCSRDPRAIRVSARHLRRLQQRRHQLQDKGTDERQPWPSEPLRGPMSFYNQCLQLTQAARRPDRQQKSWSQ
# sPLA2 confirm = human GIII-sPLA2 inhibition, confirmation; shares compounds with HGIII-sPLA2 inh; recombinant hGIII-sPLA2, BODIPY PC-A2 QFRET fluorescence; inhibition, % at 12.2 µM; 2,000 tested, 34% active;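 active = mean inhibition across triplicates above the hit cutoff set in the earlier primary screen, cut at about 19% in these data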;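 note: 0% = enzyme with DMSO and 100% = DMSO wells lacking enzyme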
# 535nm interf = 535nm fluorescence interference, HGIII-sPLA2 counter-screen | 2,000 tested, 8.5% active | shares compounds with HGIII-sPLA2 inh | inhibition, % at 12.2 µM | BODIPY FL product fluorescence interference, QFRET | AID 743282;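 active = average inhibition above the solvent-only control mean plus 3 SD, cut at about 6% in these data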;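 note: 0% = DMSO with substrate plus product and 100% = DMSO with substrate alone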
# BODIPY interf DR = interferes with 535nm fluorescence in dose response counter-screen; shares compounds with HGIII-sPLA2 inh; BODIPY FL product fluorescence interference, cell-free; IC50, µM; 240 tested, under 10 active;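 active = IC50 at or below 10 µM; inactive = IC50 above 10 µM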
# * marks the source's active call; other numbers are inactive results; i = inactive; x = not tested or not shown; ! = a repeat was not active.
SMILES,proCasp7 act,PLC-gamma1 inh,procasp3 activ,PLC-beta3 inh,HGIII-sPLA2 inh,sPLA2 confirm,535nm interf,others
CC(=O)CC[C@H]1CC[C@]2(CCCN(S(=O)(=O)c3ccccc3)C2)O1,x,-1.8,x,-0.3,2.4,x,x,
O=C1CC2C(=O)NCCN2C(=NC(=O)c2ccc(Cl)cc2)N1 (stereo unspecified),9.1,6.5,2.8,-1.7,6.0,x,x,
CC(C(=O)Nc1ccccc1C(F)(F)F)N1CCN(C)CC1 (stereo unspecified),-2.3,1.8,3.7,-5.4,17.9,x,x,
Cc1cccc2sc(NNC(=O)c3ccc(S(=O)(=O)N4CCCC(C)C4)cc3)nc12 (stereo unspecified),-25.8,-203.4,-9.3,-242.7,33.7*,38.5*,0.6,BODIPY interf DR=>122
O=C(C1CCCO1)N1CCN(C(=S)Nc2cc(F)cc(F)c2)CC1 (stereo unspecified),-9.8,6.3,2.3,-9.4,6.5,x,x,
COC(=O)c1csc(S(=O)(=O)N2CCCCC2)c1OC,-4.3,-2.3,0.5,-5.5,-1.5,x,x,
CC(=O)Nc1cc(S(=O)(=O)Nc2ccccc2)c(C)cc1C,13.3,0.1,-7.2,4.5,-0.9,x,x,
Cc1cccc(NNC(=S)Nc2c(C)cccc2C)c1,1.1,-1.1,-2.7,-8.5,19.3*,28.5*,-4.3,BODIPY interf DR=>122
CCCNC(=O)c1ccc2c(=O)c(O)c(-c3cccc(Br)c3)[nH]c2c1,3.9,i,8.3,i,19.6*,10.0,-2.8,
COc1ccc2c(c1)OC[C@H]1[C@H]2N2C(=O)c3cc(OC)c(OC)cc3NC(=O)[C@@]2(C)[C@H]1c1ccccc1,0.6,-18.4,6.0,-25.9,31.4*,11.2,-10.2,
COc1c(OC(C)=O)ccc(/C=C/c2ccc3cccc(OC)c3n2)c1[N+](=O)[O-],-9.0,4.2,6.0,2.6,-23.6,x,x,
CCC[C@@H](CNC)NC[C@H](Cc1ccccc1)NCCCCc1ccccc1,-14.2,3.8,-2.8,0.0,18.1,x,x,
CNC(=S)NNC(=O)c1oc2nc(-c3ccccc3)cc(C)c2c1N,-11.0,-429.8,-11.0,i,25.1*,18.2,-2.5,
CC[n+]1c(/C=C/c2ccc(N(C)C)cc2)ccc2ccccc21,-31.1,0.2,-6.3,1.8,24.7*,43.3*,-14.2,BODIPY interf DR=>122
CCNC(=S)NNC(=O)c1cccc(Br)c1,3.9,7.4,9.9,2.8,21.9*,32.6*,-3.9,
Cc1c2n(c3ccccc13)CC/C2=N\O,7.1,-9.5,7.4,-21.0,10.4,x,x,
COC(=O)c1cnn(-c2ccc(Cl)cc2)c1/C=N/NC(N)=S,-0.2,0.2,-8.5,-6.4,24.5*,6.8,-4.4,
O=C(NCCOCCNC(=O)OCc1ccccc1)OCc1ccccc1,-1.2,-2.7,4.0,-1.2,4.6,x,x,
O=C(CCCOc1ccc(Br)cc1)NCCc1ccc(OC(F)F)cc1,-6.4,-2.3,-1.4,-9.5,-3.6,x,x,
COc1ccc(-n2c(SCC(=O)NNC(=S)Nc3ccccc3)nc3ccccc3c2=O)cc1,x,4.7,x,-4.0,35.9*,39.4*,4.3,BODIPY interf DR=>122
CCOC(=S)SCC(=O)Nc1ncc(C)s1,-9.9,-2.2,-12.4,-9.4,20.2*,-6.7,-6.7,
COc1cc(NS(=O)(=O)c2ccc(NC(=O)COc3ccccc3C)cc2)nc(OC)n1,2.5,1.2,1.6,1.5,-28.5,x,x,
NC(=S)N/N=C/c1cc([N+](=O)[O-])ccc1Cl,2.9,4.4,6.1,-1.5,19.6*,12.9,0.2,
Cc1ccc(N2CN(Cc3ccco3)CNC2=S)c(C)c1,-1.9,-2.8,-5.5,-1.3,25.3*,11.2,-9.5,
Clc1cccc(C[n+]2cc(-c3ccccc3)n3c2CCC3)c1,-6.0,0.1,1.6,-4.3,19.3*,5.4,-25.7,
SMILES,proCasp7 act,PLC-gamma1 inh,procasp3 activ,PLC-beta3 inh,HGIII-sPLA2 inh,sPLA2 confirm,535nm interf,others
COc1ccc(CCNC(=O)c2coc(=O)c(Br)c2)cc1,3.8,-119.1,-8.0,-151.0,-0.8,x,x,
CC(=O)NC(Cc1cccc(F)c1)C(=O)NC1CCN(C(=O)Nc2ccc(C)cc2)CC1 (stereo unspecified),-1.6,1.4,4.4,-1.7,5.7,x,x,
CCOC(=O)CSc1nc2ccccc2c(=O)n1CC1CCCC1,-10.6,8.3,-3.7,1.3,-3.2,x,x,
O=C(c1cn(Cc2ccccc2)nc1-c1cccnc1)N1CCc2ccccc2C1,0.8,-1.3,10.7,-5.2,7.5,x,x,
COc1ccc(NC(=O)c2ccc(NC(=O)C(C)C)cc2)c([N+](=O)[O-])c1,-10.1,0.3,3.0,-2.6,20.0*,-4.4,-5.2,
Cc1cc(=O)oc(C)c1C(=O)Nc1ccccc1F,5.6,-0.2,6.5,-0.1,25.5*,0.7,-8.3,
CCOC(=O)c1c(CN2CCN(C)CC2)n(-c2ccccc2)c2cc(Br)c(O)cc12,10.8,-15.1,1.4,-27.2,-64.8,x,x,
N#Cc1ccc(S(=O)(=O)N2CCN(C(=O)c3cn(-c4ccccc4)nc3-c3cccnc3)CC2)cc1,x,-0.6,x,-4.5,4.5,x,x,
COCCn1c(SCC(=O)NCC2CCCO2)nc2c(c1=O)SC(C)C2 (stereo unspecified),-1.2,4.0,-0.5,-1.3,19.7*,2.9,-7.3,
COc1ccc(C(=O)C2CCN(c3ncnc4sccc34)CC2)cc1,x,0.5,x,-4.2,-5.9,x,x,
Fc1cccc(-c2c(-c3ccccc3)ncc3cc(F)ccc23)c1,7.3,-2.8,4.5,-2.6,3.7,x,x,
COCCN(Cc1nc(-c2ccc(-c3ccccc3)cc2)oc1C)C(C)C,-2.2,-4.3,5.4,-8.8,-1.7,x,x,
CC(=O)Nc1ccc(NC(=O)C(C)OC(=O)CCN=C2NS(=O)(=O)c3ccccc32)cc1 (stereo unspecified),5.6,-2.2,4.0,-3.8,6.9,x,x,
CC(C)CCC(CCNCc1ccccn1)c1ccc2c(c1)OCO2 (stereo unspecified),13.4,6.9,2.4,0.1,23.4*,-25.0,-25.6,
Cc1cnc(NC(=O)CSc2nnc(C)n2N)s1,16.1,-2.0,0.8,-2.4,21.8*,-1.3,-5.2,
C/C(=N/NC(=O)c1ccco1)c1ccc(NC(=O)c2ccc(F)cc2)cc1,-7.1,-3.0,-8.3,-4.6,23.4*,9.8,-7.7,
Cc1ccccc1NC(=O)c1c(C)[nH]c(=S)c(C#N)c1-c1ccco1,-17.1,-29.2,-6.3,-33.7,20.5*,20.5*,2.1,
CCCCCCCCCc1conc1C(=O)/C=C/c1ccco1,x,-0.2,x,-7.4,23.8*,-1.9,-7.1,
O=C1C=C(Nc2ccccc2)CC(c2ccccc2)C1 (stereo unspecified),17.2,-23.3,4.8,-25.2,-2.1,x,x,
CCN1CCN(C(=S)Nc2ccc(Cl)cc2Cl)CC1,1.3,1.6,-14.8,1.4,5.7,x,x,
CC(NS(C)(=O)=O)C(c1cccs1)N1CCN(c2ccc(F)cc2)CC1 (stereo unspecified),0.1,2.3,8.1,1.3,-6.8,x,x,
